{"source": "paper PMC8864714", "about": "(Chemical Science, 2022)", "key": {"[1]": {"test_system": "panel of Gram-negative pathogens", "test": "Antibacterial testing, statements in words", "assay_type": "cell-based", "details": "Table S2"}, "[2]": {"test_system": "FADDI-AB156 (colistin-resistant, rifampin-resistant & MDR, XDR)", "test": "MIC antibacterial assay", "assay_type": "cell-based, A. baumannii", "details": "for MIC, FADDI-AB156: 100% MHB, 90 min, 37 °C, twice in duplicate, mean ± SD", "procedure,_shortened": "(§1)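 Broth assay in 100% Mueller Hinton broth. Test compound was serially diluted from 250 to 4 μg ml−1 and mixed 1:1 by volume with a bacterial suspension of 2 × 10^6 cells per ml, then incubated 90 min at 37 °C. MIC was obtained by plotting maximal growth against concentration (Lambert and Pearson method). Run twice in duplicate; mean ± SD.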"}, "A. baumannii ATCC 19606": {"test_system": "A. baumannii ATCC 19606", "test": "MIC antibacterial assay", "assay_type": "cell-based, Acinetobacter baumannii", "details": "for MIC, A. baumannii 19606: 100% MHB, 90 min, 37 °C, twice in duplicate, mean ± SD"}, "E. coli ATCC 25922": {"test_system": "E. coli ATCC 25922", "test": "MIC antibacterial assay", "assay_type": "cell-based, Escherichia coli"}, "K. pneumoniae ATCC 13883": {"test_system": "K. pneumoniae ATCC 13883", "test": "MIC antibacterial assay", "assay_type": "cell-based, Klebsiella pneumoniae"}, "A. baumannii 19606": {"test_system": "A. baumannii 19606", "test": "Minimum bactericidal concentration", "assay_type": "cell-based, Acinetobacter baumannii"}, "FADDI-KP028 (MDR)": {"test_system": "FADDI-KP028 (MDR)", "test": "MIC antibacterial assay", "assay_type": "cell-based, K. pneumoniae", "procedure,_shortened": "as §1"}, "A. baumannii culture": {"test_system": "A. baumannii culture", "test": "Peptide stability in bacterial culture", "assay_type": "in vitro ADME", "details": "90 min incubation with A. baumannii culture"}, "[3]": {"details": "100% MHB, 90 min, 37 °C, twice in duplicate, mean ± SD"}}, "note": "Bridge positions count the residues as written; N and C are the ends. Square brackets hold non-standard residues; d marks the D form. I, II: the chains in the order shown. * marks the point of attachment. Ac6c = NC1(C(=O)O)CCCCC1; NHNH2 = NN*", "data": [{"molecule": "Fc1c(F)c(F)c(F)c(F)c1F", "note": "[Hexafluorobenzene]", "values": [{"measurement": "antibacterial activity of the linkers alone", "setting": "[1]", "value": "no antibacterial activity"}]}, {"molecule": "CNC(C)C1CCC(N)C(OC2C(N)CC(N)C(OC3OCC(C)(O)C(NC)C3O)C2O)O1", "note": "(centres unmarked) [Gentamicin]", "values": [{"measurement": "MIC", "setting": "[2]; Acinetobacter baumannii, 1.5 h, read-out: MIC, FADDI-AB156", "value": "> 250", "unit": "µg/mL"}, {"measurement": "MIC", "setting": "A. baumannii ATCC 19606; Acinetobacter baumannii, ATCC19606, 1.5 h, read-out: MIC, A. baumannii 19606", "value": "2.7 ± 0.2", "unit": "µg/mL"}, {"measurement": "MIC", "setting": "E. coli ATCC 25922; Escherichia coli, ATCC25922, 1.5 h, read-out: MIC, E. coli 25922", "value": "0.9 ± 0.1", "unit": "µg/mL"}, {"measurement": "MIC", "setting": "K. pneumoniae ATCC 13883; Klebsiella pneumoniae, ATCC13883, 1.5 h, read-out: MIC, K. pneumoniae 13883", "value": "0.1 ± 0.05", "unit": "µg/mL"}, {"measurement": "MBC", "setting": "A. baumannii 19606; Acinetobacter baumannii, 19606, read-out: Bactericidal MBC, A. baumannii 19606", "value": "4.6 ± 0.3", "unit": "µg/mL"}, {"measurement": "MIC", "setting": "FADDI-KP028 (MDR); Klebsiella pneumoniae, 1.5 h, read-out: MIC, FADDI-KP028", "value": "> 250", "unit": "µg/mL"}]}, {"molecule": "Fc1c(F)c(F)c(-c2c(F)c(F)c(F)c(F)c2F)c(F)c1F", "note": "[Decafluorobiphenyl]", "values": [{"measurement": "antibacterial activity of the linkers alone", "setting": "[1]", "value": "no antibacterial activity"}]}, {"molecule": "I: H-[Ac6c]RPDKPRPYLPRPRPPRPVRC-NHNH2 / II: H-[Ac6c]RPDKPRPYLPRPRPPRPVRC-NHNH2 (disulfide I:21-II:21) [compound 2]", "values": [{"measurement": "MIC, FADDI-AB156", "setting": "[2]", "value": "59.2 ± 0.2 (11.4) μg ml^−1"}, {"measurement": "MIC, A. baumannii 19606", "setting": "A. baumannii ATCC 19606", "value": "30.8 ± 3.3 (5.9) μg ml^−1"}, {"measurement": "MIC, E. coli 25922", "setting": "E. coli ATCC 25922; [3]", "value": "3.1 ± 0.1 (0.6) μg ml^−1"}, {"measurement": "MIC, K. pneumoniae 13883", "setting": "K. pneumoniae ATCC 13883; [3]", "value": "5.1 ± 0.8 (1.0) μg ml^−1"}, {"measurement": "MIC, FADDI-KP028", "setting": "FADDI-KP028 (MDR); [3]", "value": "111.3 ± 0.3 (21.5) μg ml^−1"}, {"measurement": "peptide stability in A. baumannii culture (RP-HPLC trace)", "setting": "A. baumannii culture", "value": "reduced"}]}, {"molecule": "Colistin", "values": [{"measurement": "MIC, FADDI-AB156", "setting": "[2]", "value": "12.6 ± 1.6 (10.9) μg ml^−1"}, {"measurement": "MIC, A. baumannii 19606", "setting": "A. baumannii ATCC 19606", "value": "0.5 ± 0.04 (0.4) μg ml^−1"}, {"measurement": "Bactericidal MBC, A. baumannii 19606", "setting": "A. baumannii 19606; CFU assay, twice in duplicate, mean ± SD", "value": "0.8 ± 0.02 (0.7) μg ml^−1"}]}]}
